The results in this text go back to ChEMBL document CHEMBL1139268, “Camphor sulfonamide derivatives as novel, potent and selective CXCR3 antagonists” (Bioorg Med Chem Lett, 2009).

Data set [1] addresses T1, Cytochrome P450 3A4 (Homo sapiens, UniProt P08684). Description: Inhibition of CYP3A4 green. It counts as ADME.
Another data set concerns the target T2, Cytochrome P450 1A2 (Homo sapiens, UniProt P05177).
T2 sequence (P05177 whole entry): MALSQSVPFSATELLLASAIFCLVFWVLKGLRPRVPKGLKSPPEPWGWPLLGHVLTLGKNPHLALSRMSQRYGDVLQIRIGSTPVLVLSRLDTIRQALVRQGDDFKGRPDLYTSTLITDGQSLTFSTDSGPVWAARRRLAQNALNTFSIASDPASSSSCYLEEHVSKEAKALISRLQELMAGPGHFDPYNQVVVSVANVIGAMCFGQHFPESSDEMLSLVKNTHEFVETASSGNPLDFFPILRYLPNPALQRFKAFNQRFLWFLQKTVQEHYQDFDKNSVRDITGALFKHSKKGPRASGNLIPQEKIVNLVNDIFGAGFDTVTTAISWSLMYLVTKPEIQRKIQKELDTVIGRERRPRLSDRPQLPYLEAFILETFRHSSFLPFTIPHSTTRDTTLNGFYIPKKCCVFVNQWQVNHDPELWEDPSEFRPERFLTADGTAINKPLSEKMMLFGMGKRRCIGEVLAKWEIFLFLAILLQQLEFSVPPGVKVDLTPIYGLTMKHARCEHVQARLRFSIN
Description: Inhibition of CYP1A2. It counts as ADME.

Data set [2] has as its target T1, Cytochrome P450 3A4. Description: Inhibition of CYP3A4 red. In kind it is ADME.
Data set [3] addresses T3, C-X-C chemokine receptor type 3 (Mus musculus, UniProt O88410).
T3 sequence (O88410 whole entry): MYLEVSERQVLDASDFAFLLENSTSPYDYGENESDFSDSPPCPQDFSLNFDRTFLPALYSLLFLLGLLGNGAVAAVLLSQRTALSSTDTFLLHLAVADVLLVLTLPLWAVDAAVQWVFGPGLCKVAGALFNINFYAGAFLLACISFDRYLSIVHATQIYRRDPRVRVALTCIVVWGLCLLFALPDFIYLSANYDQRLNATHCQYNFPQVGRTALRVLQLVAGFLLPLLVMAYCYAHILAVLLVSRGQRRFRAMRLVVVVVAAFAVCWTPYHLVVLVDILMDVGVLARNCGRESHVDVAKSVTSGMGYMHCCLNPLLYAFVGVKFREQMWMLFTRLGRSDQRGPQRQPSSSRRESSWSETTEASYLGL
Description: Antagonist activity at mouse recombinant CXCR3 expressed in human U2OS cells. In kind it is functional, cell-based. A digest of the protocol:
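Human U2OS cells were transiently transduced with a mixture of recombinant BacMam viruses, one expressing murine CXCR3 and one expressing chimeric G-protein Gqi5.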

In another data set the target is Cytochrome P450 2D6 (Homo sapiens, UniProt P10635). Kind of data set: Inhibition of CYP2D6. It counts as ADME.
A further data set has as its target Cytochrome P450 2C9 (Homo sapiens, UniProt P11712). Kind of data set: Inhibition of CYP2C9. In kind it is ADME.
For data set [4], the target named is T4, C-X-C chemokine receptor type 3 (Homo sapiens, UniProt P49682).
T4 sequence (P49682 whole entry): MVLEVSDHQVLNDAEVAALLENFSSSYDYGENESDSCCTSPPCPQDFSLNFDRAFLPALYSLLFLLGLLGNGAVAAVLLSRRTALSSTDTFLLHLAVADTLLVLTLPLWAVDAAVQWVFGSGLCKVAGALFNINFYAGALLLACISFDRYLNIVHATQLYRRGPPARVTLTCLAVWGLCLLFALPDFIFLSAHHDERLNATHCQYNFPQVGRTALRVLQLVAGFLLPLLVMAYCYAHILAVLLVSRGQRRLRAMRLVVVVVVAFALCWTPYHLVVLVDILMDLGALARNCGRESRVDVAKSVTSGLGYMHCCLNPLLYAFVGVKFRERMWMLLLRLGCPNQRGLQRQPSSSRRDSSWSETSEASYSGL
Kind of data set: Antagonist activity at human recombinant CXCR3 receptor expressed in CHO-K1 cells assessed as human IP10-induced calcium flux by FLIPR assay. In kind it is functional, cell-based.

A further data set concerns the target Cytochrome P450 2C19 (Homo sapiens, UniProt P33261). Kind of data set: Inhibition of CYP2C19. It counts as ADME.
Data set [5] has as its target T4, C-X-C chemokine receptor type 3. Description: Antagonist activity at human recombinant CXCR3 receptor assessed as human IP10-induced calcium mobilization by FLIPR assay. It counts as functional. Particulars: read-out: pA2 (converted).
A short description of data set [6]: Volume of distribution at steady state in rat a 1.1 mg/kg, iv and 2.0 mg/kg, po. In kind it is ADME, organism-based. As to conditions: in vivo, read-out: Vdss.
Data set [7] in a line: Aqueous solubility of the compound. It counts as physicochemical. As to conditions: buffer.
In another data set the test system is Rattus norvegicus. Kind of data set: Half life in rat at 1.1 mg/kg, iv and 2.0 mg/kg, po. In kind it is ADME, organism-based. As to conditions: in vivo.
Data set [8] in a line: Oral bioavailability in rat at 2.0 mg/kg. In kind it is ADME, organism-based. As to conditions: in vivo.
Data set [9] is described as follows: Clearance in rat at 1.1 mg/kg, iv and 2.0 mg/kg, po. It counts as ADME, organism-based. As to conditions: in vivo.
In data set [10] the target is Voltage-gated inwardly rectifying potassium channel KCNH2 (Homo sapiens, UniProt Q12809). Description: Binding affinity to human ERG.
Data set [11] is described as follows: Permeability across artificial membrane. It counts as ADME. Particulars: PAMPA; read-out: permeability.

≈ marks a conversion by molar mass, not a printed value.

T1 sequence (P08684 whole entry): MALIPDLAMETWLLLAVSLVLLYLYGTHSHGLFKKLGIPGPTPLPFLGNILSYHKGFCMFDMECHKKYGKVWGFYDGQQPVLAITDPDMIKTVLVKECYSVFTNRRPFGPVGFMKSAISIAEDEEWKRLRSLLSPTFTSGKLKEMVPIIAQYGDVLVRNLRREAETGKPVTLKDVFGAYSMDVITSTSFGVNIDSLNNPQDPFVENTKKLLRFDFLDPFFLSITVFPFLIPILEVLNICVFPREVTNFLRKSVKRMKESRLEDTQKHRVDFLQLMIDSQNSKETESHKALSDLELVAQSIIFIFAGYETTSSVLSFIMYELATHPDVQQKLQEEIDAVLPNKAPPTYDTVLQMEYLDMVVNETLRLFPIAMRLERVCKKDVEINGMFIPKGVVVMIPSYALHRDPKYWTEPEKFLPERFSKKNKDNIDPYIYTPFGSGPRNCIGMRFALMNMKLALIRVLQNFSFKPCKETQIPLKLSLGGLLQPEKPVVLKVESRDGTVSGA
Cytochrome P450 2C19, sequence (P33261 whole entry): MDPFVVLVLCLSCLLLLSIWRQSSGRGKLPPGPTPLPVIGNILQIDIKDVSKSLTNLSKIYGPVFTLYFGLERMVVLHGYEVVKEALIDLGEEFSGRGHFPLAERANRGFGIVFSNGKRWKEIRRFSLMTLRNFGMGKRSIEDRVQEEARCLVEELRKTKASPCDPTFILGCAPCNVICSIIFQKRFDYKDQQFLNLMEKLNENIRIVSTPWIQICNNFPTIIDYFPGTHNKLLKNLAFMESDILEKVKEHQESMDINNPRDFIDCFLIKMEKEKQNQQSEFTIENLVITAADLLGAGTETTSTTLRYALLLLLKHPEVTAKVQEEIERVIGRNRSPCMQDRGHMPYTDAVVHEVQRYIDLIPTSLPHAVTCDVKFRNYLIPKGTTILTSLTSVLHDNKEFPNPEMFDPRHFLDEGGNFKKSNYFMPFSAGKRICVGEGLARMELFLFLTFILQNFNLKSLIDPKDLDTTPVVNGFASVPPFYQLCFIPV
Voltage-gated inwardly rectifying potassium channel KCNH2, sequence (Q12809 whole entry): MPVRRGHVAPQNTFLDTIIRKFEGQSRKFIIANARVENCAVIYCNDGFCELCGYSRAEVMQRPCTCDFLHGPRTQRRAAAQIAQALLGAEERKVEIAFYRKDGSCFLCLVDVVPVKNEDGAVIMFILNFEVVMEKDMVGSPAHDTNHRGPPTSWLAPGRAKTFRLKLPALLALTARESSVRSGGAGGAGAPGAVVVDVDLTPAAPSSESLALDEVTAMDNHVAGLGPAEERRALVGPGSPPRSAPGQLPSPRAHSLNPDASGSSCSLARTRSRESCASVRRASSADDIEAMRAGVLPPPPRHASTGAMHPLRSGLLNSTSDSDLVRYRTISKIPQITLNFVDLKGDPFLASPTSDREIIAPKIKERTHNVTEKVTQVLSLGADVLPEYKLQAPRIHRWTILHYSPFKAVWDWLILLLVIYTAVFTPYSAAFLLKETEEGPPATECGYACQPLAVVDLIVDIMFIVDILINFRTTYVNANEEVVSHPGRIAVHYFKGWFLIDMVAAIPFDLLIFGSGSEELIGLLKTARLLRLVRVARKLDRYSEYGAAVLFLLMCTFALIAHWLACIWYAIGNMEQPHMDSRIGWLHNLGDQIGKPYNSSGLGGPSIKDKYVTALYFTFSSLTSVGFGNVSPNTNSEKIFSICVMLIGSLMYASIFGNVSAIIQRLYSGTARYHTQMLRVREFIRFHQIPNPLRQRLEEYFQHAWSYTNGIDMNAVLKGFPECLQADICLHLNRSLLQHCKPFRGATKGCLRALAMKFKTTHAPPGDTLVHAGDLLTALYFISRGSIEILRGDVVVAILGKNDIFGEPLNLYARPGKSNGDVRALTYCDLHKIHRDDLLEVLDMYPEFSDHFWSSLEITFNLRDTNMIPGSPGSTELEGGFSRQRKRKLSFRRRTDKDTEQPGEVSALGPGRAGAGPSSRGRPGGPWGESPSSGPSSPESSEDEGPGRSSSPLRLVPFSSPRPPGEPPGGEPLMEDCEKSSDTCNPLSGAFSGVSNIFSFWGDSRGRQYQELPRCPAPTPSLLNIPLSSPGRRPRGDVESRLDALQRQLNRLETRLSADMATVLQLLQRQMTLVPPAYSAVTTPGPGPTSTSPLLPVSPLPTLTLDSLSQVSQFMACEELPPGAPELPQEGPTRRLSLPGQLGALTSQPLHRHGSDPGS
Cytochrome P450 2C9, sequence (P11712 whole entry): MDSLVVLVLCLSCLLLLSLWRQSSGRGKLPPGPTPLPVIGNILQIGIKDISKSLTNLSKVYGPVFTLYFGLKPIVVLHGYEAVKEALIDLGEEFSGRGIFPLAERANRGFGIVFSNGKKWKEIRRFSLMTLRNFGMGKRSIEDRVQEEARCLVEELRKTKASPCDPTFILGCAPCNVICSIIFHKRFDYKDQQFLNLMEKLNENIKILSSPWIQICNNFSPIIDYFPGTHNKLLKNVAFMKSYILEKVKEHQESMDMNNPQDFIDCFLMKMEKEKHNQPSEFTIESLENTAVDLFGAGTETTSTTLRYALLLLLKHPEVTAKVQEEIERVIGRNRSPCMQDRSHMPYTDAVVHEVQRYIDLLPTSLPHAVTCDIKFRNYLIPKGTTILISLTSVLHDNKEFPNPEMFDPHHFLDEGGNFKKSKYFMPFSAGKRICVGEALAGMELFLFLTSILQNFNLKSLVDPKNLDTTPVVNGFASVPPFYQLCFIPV
Cytochrome P450 2D6, sequence (P10635 whole entry): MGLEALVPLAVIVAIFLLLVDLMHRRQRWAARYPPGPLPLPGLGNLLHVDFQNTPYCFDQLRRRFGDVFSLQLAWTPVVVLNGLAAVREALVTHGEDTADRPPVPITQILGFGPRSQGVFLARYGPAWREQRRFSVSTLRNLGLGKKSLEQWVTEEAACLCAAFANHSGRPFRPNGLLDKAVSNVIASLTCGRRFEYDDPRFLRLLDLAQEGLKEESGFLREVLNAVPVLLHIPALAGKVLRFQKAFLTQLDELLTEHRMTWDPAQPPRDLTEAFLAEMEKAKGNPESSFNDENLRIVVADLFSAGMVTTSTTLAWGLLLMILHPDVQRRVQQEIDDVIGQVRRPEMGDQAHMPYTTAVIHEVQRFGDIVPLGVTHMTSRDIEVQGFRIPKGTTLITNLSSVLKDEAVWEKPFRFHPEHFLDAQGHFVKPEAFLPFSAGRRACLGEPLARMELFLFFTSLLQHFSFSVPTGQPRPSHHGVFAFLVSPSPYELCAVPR

For `C[C@H]1CN(S(=O)(=O)C[C@]23CC[C@H](C[C@@H]2O)C3(C)C)CCN1c1ncc(C(F)(F)F)cc1F`, the IC50 on Cytochrome P450 3A4 [1] was 13600 nM; on Cytochrome P450 1A2 it was > 25000 nM; on Cytochrome P450 3A4 [2], > 25000 nM; in data set [3], 200 nM; against Cytochrome P450 2D6, > 25000 nM; on Cytochrome P450 2C9, 4000 nM. Besides, the IC50 in data set [4] is 31.6 nM; against Cytochrome P450 2C19, 4000 nM. Moreover, the Kb in data set [5] is 20 nM.

Turning to `C[C@H]1CN(S(=O)(=O)C[C@]23CC[C@H](CC2=O)C3(C)C)CCN1c1ncc(C(F)(F)F)cc1F`, the Vd in data set [6] was 2.2 L/kg. In data set [7], this compound showed a solubility of 4 µg/mL (≈ 8.38 µM). The compound also gave a t1/2 in the data set with Rattus norvegicus of 30 min. For the same compound, the bioavailability in data set [8] was found to be 8%. The IC50 against Cytochrome P450 1A2 is 160 nM; against Cytochrome P450 3A4 [2], 320 nM; in data set [3], 501 nM; in data set [4], 79.4 nM; in data set [10], > 63000 nM. In [9], the clearance amounted to 108 mL/min/kg. The Kb in [5] was 25.1 nM. Also, the Papp in data set [11] is 35.2 ×10⁻⁶ cm/s.
